Results gathered from unrelated publications.
Values after ≈ are worked out from the molar mass of the structure shown.
Organism: Staphylococcus epidermidis

The MIC of `CN[C@H](CC(C)C)C(=O)N[C@H]1C(=O)N[C@@H](CC(N)=O)C(=O)N[C@H]2C(=O)N[C@H]3C(=O)N[C@H](C(=O)N[C@H](C(=O)O)c4cc(O)cc(O)c4-c4cc3ccc4O)[C@H](O)c3ccc(c(Cl)c3)Oc3cc2cc(c3O[C@@H]2O[C@H](CO)[C@@H](O)[C@H](O)[C@H]2O[C@H]2C[C@](C)(N)[C@H](O)[C@H](C)O2)Oc2ccc(cc2Cl)[C@H]1O` is reported as 0.5 µg/mL (microbial growth; ATCC14990).
With `CN[C@H](CC(C)C)C(=O)N[C@H]1C(=O)N[C@@H](CC(N)=O)C(=O)N[C@H]2C(=O)N[C@H]3C(=O)N[C@H](C(=O)N[C@H](C(=O)O)c4cc(O)cc(O)c4-c4cc3ccc4O)[C@H](O)c3ccc(c(Cl)c3)Oc3cc2cc(c3O[C@@H]2O[C@H](CO)[C@@H](O)[C@H](O)[C@H]2O[C@H]2C[C@](C)(N)[C@H](O)[C@H](C)O2)Oc2ccc(cc2Cl)[C@H]1O` the MIC was 1.56 µM (microbial growth, broth dilution; 12228; 16 h).
The MBC of `Cc1c(NN=C(C#N)C2=NC(=O)CS2)c(=O)n(-c2ccccc2)n1C` is reported as 1 µg/mL (≈ 2.82 µM) (microbial killing, broth dilution).
With `Cc1ccc2[nH]c3c(c2c1)CCCC3NCCc1ccc(Br)cc1` (centres unmarked) the MIC was 4 µg/mL (microbial growth, broth dilution; MRSE).
The MIC of `CCCCCC/C=C\CCCCCCCCCc1cc(O)cc(O)c1` is reported as over 64 µg/mL (microbial growth, broth dilution; ATCC35984; drug-resistant strain).
With `Cc1ccc2[nH]c3c(c2c1)CCCC3NCCc1ccc(O)cc1` (centres unmarked) the MIC was 16 µg/mL (microbial growth, broth dilution; MRSE).
With `CN[C@H](CC(C)C)C(=O)N[C@H]1C(=O)N[C@@H](CC(N)=O)C(=O)N[C@H]2C(=O)N[C@H]3C(=O)N[C@H](C(=O)N[C@H](C(=O)O)c4cc(O)cc(O)c4-c4cc3ccc4O)[C@H](O)c3ccc(c(Cl)c3)Oc3cc2cc(c3O[C@@H]2O[C@H](CO)[C@@H](O)[C@H](O)[C@H]2O[C@H]2C[C@](C)(N)[C@H](O)[C@H](C)O2)Oc2ccc(cc2Cl)[C@H]1O` the MIC was 0.78 µM (microbial growth, broth dilution; 12228).
`CCCCCCCCCC(=O)N[C@@H](Cc1c[nH]c2ccccc12)C(=O)N[C@H](CC(N)=O)C(=O)N[C@@H](CC(=O)O)C(=O)N[C@@H]1C(=O)NCC(=O)N[C@@H](CCCN)C(=O)N[C@@H](CC(=O)O)C(=O)N[C@H](C)C(=O)N[C@@H](CC(=O)O)C(=O)NCC(=O)N[C@H](CO)C(=O)N[C@@H]([C@H](C)CC(=O)O)C(=O)N[C@@H](CC(=O)c2ccccc2N)C(=O)O[C@@H]1C` has an MIC of 1 µg/mL (microbial growth, broth dilution; ATCC35984; drug-resistant strain).
